This is a sample that favours compounds with a hit; in the whole collection about 1.8% have one here.
DDE Tn6 FP inh – inhibitors of Tn6 peptide binding to human fibrin DD(E). P02675. Fibrin DD(E) TRITC-Tn6 fluorescence polarization displacement. inhibition, % at 8.3 µM. actives 0.21% (n = 370,000);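 active means inhibition above a per-campaign cutoff: mean of compounds within control limits plus 3 SD, cut at about 15% in these data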;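 further: 0% = median of all compound wells on the plate and 100% = blocking peptide control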
SIAE inh – human SIAE inhibition, primary screen; Q9HAT2; SIAE FP-Rh probe binding, fluorescence polarization; inhibition, % at 9.66 µM; actives 0.69% (n = 370,000);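 active means inhibition above a cutoff: mean of compounds within the control limits plus 3 SD of those, cut at about 17% in these data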;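 further: 0% = plate median of compound wells and 100% = probe without SIAE protein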
Target sequence (Q9HAT2 whole entry, looked up): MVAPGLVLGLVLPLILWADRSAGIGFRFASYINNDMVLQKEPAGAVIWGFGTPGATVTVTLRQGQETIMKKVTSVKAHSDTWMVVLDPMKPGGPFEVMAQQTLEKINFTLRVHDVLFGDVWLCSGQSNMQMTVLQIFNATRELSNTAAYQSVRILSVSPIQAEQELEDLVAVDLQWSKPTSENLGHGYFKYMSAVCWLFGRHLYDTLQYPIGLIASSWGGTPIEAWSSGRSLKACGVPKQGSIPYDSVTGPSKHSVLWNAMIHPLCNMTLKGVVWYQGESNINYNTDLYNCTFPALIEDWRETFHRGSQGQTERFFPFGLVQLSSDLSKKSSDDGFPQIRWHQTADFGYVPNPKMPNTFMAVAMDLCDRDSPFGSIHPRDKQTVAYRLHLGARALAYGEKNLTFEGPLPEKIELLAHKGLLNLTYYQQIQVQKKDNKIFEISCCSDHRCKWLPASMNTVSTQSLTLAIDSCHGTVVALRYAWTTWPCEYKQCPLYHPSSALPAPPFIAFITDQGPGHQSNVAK
Tn7 DDE FP – inhibitors of Tn7 peptide binding to human fibrin DD(E) | P02675 | FP displacement of FITC-Tn7 peptide from fibrin DD(E); 0% = median of compound wells per plate | inhibition, % at 8.3 µM | actives 0.13% (n = 370,000);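 active means inhibition above the mean of compounds falling within the control limits plus 3 SD of them, cut at about 14% in these data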;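 further: 0% = plate median of compound wells and 100% = 10 µM Aha-Tn7 peptide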
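Test system – human fibrin DD(E) · Times – 10 min preincubation, 3 h with tracer, room temperature · Detection – fluorescence polarization of the labelled Tn7 tracer · Measure – percent inhibition normalized to high-control wells · Benchmarks – high control wells with 10 µM unlabelled Aha-Tn7 peptide (full inhibition) · Repeats – singlicate testing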
TCR CD3 inh – inhibitors of human TCR-CD3 interaction; TAMRA-labeled TCR probe fluorescence, biochemical; inhibition, % at 9.4 µM; actives 0.37% (n = 360,000); AID 651800;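 further: recombinant mutant TCR 2C K166C tagged with TAMRA read by polarization; 0% = receptor in buffer alone and 100% = receptor with positive control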
mABHD4 FP – inhibitors of mouse ABHD4; purified mABHD4, FP-Rh probe fluorescence polarization; inhibition, % at 8.92 µM; actives 0.54% (n = 370,000); AID 720543;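 active means inhibition exceeding the mean over every tested compound plus 3 SD, cut at about 30% in these data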;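 further: 0% = plate median of compound wells and 100% = S159A mutant with DMSO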
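Test system: mABHD4 protein; Read-out basis: % inhibition; Incubation: 45 min + 60 min at 25 °C; Repeats: single replicate; Technique: fluorescence polarization with parallel and perpendicular emission, 525/598 nm; Compound: 8.92 µM, single dose; Benchmarks: full inhibition S159A mutant plus DMSO, zero as sample-well median.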
HTRA1 inhibitor – blocks human HTRA1 serine peptidase; recombinant HTRA1, FP-rhodamine activity-based probe, fluorescence polarization; inhibition, % at 5.96 µM; actives 0.5% (n = 340,000); AID 504803; in the data active means inhibition above about 36%;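 further: 0% = enzyme with DMSO and 100% = wells lacking enzyme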
HTRA1 conf – confirmation of human HTRA1 inhibitors; recombinant HTRA1, FP-rhodamine activity-based probe, fluorescence polarization; inhibition, % at 5.96 µM; actives 66% (n = 1,600); shares compounds with HTRA1 inhibitor;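 active means mean inhibition over three repeats above a set limit taken from the earlier primary screen, cut at about 37% in these data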;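 further: 0% = HTRA1 with DMSO and 100% = wells lacking HTRA1; inhibitors block probe binding so polarization drops and inhibition rises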
BSA probe FL – interferes with TAMRA-BSA probe, flagging TCR-CD3 hits; shares compounds with TCR CD3 inh; actives 10% (n = 1,200); TAMRA-labeled BSA probe fluorescence counterscreen; inhibition, % at 9.4 µM; in the data active means inhibition above about 23%;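 further: 0% = buffer low control and 100% = reference high control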
TCR-CD3 conf – confirmation of human TCR-CD3 interaction inhibitors; TAMRA-labeled TCR probe fluorescence binding assay; shares compounds with TCR CD3 inh; inhibition, % at 9.4 µM; actives 48% (n = 1,200)
Tn6 DDE ctr – counter-screen for inhibitors of Tn6 peptide binding to fibrin DD(E) | actives 2% (n = 680) | TRITC-Tn6 fluorescence polarization displacement; 0% = median of compound wells, not DMSO | AID 720621 | shares compounds with DDE Tn6 FP inh | inhibition, % at 8.3 µM;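 active means inhibition above the mean of test compounds lying between the control limits plus 3 SD of those, cut at about 14% in these data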;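 further: 0% = median of compound wells and 100% = wells with Aha-Tn7 blocking peptide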
DDE Tn6 confirm – confirmation of inhibitors of Tn6 binding to human fibrin DD(E); shares compounds with DDE Tn6 FP inh; actives 10% (n = 680); FP displacement of TRITC-Tn6 peptide from DD(E); 0% = per-plate median of test wells; inhibition, % at 8.3 µM;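 active means inhibition above the mean of compounds lying within the control limits plus 3 SD, cut at about 16% in these data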;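 further: 100% = high control wells holding a competing inhibitor peptide at 10 µM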
ABHD4 confirm – ABHD4 (mouse) inhibition, FP confirmation. purified mABHD4, FP-Rh probe fluorescence polarization. shares compounds with mABHD4 FP. actives 55% (n = 1,800). inhibition, % at 8.92 µM;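 active means mean inhibition across replicates above the hit cutoff set in the primary screen, cut at about 30% in these data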;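 further: 0% = wild-type ABHD4 with DMSO and 100% = catalytically dead S159A mutant with DMSO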
Active calls of the source: *; . = no result shown. Unless noted, no stated cut-off is given here; in the data, active means inhibition above about 19%; inactive means the rest.

SMILES	DDE Tn6 FP inh	SIAE inh	Tn7 DDE FP	TCR CD3 inh	mABHD4 FP	HTRA1 inhibitor	HTRA1 conf	ABHD4 confirm	others
OCCNc1nc(Nc2cccc(O)c2)nc2ccccc12	5	9	2	9	-5	2	.	.
Cc1cc(C)c2nc(NNC(=O)c3cc(=O)c4ccccc4o3)sc2c1	2	2	4	-7	40*	69*	59*	61*
COc1ccc2noc3c2c1C(=O)c1ccccc1-3	52*	18*	-6	22*	54*	63*	45*	29	BSA probe FL=44*;TCR-CD3 conf=29*;Tn6 DDE ctr=53*;DDE Tn6 confirm=15
COC(=O)c1cccc(Cn2ccc3ccc(-c4ccc5ccn(Cc6cccc(C(=O)OC)c6)c5c4)cc32)c1	-6	-5	1	.	3	.	.	.
O=C(CSc1nc2ccccc2o1)N/N=C/c1ccccc1	13	6	4	4	7	16	.	.
Cc1cccc(-c2cccc3c4c([nH]c23)[C@@H]2C[C@H](N(C)C(=O)c3ccco3)[C@H]([C@H](C)O)CN2CC4)c1	5	-7	-5	.	-2	.	.	.
O=C(Nc1ccc(Cl)c(Cl)c1)C1CCCN(c2nnc(-n3cccc3)s2)C1 (configuration not stated)	7	1	-2	.	-54	.	.	.
CCCC[C@H](CCCc1ccc(F)cc1)CCC(=O)N(c1ccccc1)c1ccccc1	-5	4	0	.	-8	.	.	.
CC(C)c1cc2c(c(O)c1O)[C@@]13CCCC(C)(C)C1CC2OC3=O (some centres not stated)	-3	20*	0	-3	31*	48*	18	26
Oc1ccc(/C=N/N(Cc2ccccc2)c2ccccc2)c(O)c1O	6	15	4	10	34*	68*	55*	46*
Cn1c2ccccc2c2ccc3c(c21)C(=O)C=CC3=O	2	-2	0	8	42*	40*	63*	72*
Cc1ccc(O)c(N=CC2=C(O)c3ccccc3C2=O)c1	-3	-1	-1	12	34*	44*	76*	46*
COc1ccc(CCn2c(O)cc3nn(-c4nc5ccccc5s4)c(=O)c-3c2C)cc1	-11	2	-1	1	37*	42*	88*	17
CN(CC(=O)Nc1ccc(F)cc1)C(=O)c1cc(-c2cccs2)nn1-c1ccccc1	-4	-11	4	-6	4	-18	.	.
COC(=O)[C@]12C[C@H](CC(=O)N3CCSCC3)C(=O)N(Cc3ccc(Cl)cc3Cl)C1=C[C@H](C(C)(C)C)O[C@@H]2C	2	7	-3	.	-9	.	.	.
O=C(c1ccccc1)c1cccc(C(=O)c2ccccc2)c1	.	.	.	.	.	-16	.	.
CC(C)N1Cc2nnn(Cc3ccccc3)c2-c2cc(N3CCCC3)ccc2S1(=O)=O	0	2	-3	.	27	.	.	.
Cc1onc(-c2ccc(Cl)cc2)c1-c1ccn(S(=O)(=O)c2cccc(Cl)c2)n1	-2	-6	-1	.	-9	.	.	.
COc1ccc(N2C3=C(CC4=C2CCCC4=O)C(=O)CCC3)cc1	6	14	10	2	59*	76*	68*	16
Cc1cc(C(=O)N/N=C/c2ccc(O)c(O)c2O)c(C)n1-c1ccccc1	1	15	-3	30*	61*	67*	67*	47*	BSA probe FL=-18;TCR-CD3 conf=29*
CCN=c1scc(C)n1/N=C/c1ccc(O)c(O)c1O	1	9	0	27*	60*	60*	81*	49*	BSA probe FL=-20;TCR-CD3 conf=41*
O=C(O)CN1C(=O)/C(=C\c2cc([N+](=O)[O-])ccc2OCc2ccccc2Cl)SC1=S	-3	-3	10	4	14	-55	.	.
COc1ccccc1N=Nc1ccc(O)c2ncccc12	-3	15	-4	2	38*	81*	62*	36*
CCN(CC)c1ccc(N=Cc2cc(Br)ccc2O)cc1	0	11	1	8	45*	60*	4	29
O=C(CSc1nc2ccccc2c(=O)n1-c1ccc(Cl)cc1)NNC(=S)Nc1ccccc1	-5	-2	0	.	2	.	.	.
SMILES	DDE Tn6 FP inh	SIAE inh	Tn7 DDE FP	TCR CD3 inh	mABHD4 FP	HTRA1 inhibitor	HTRA1 conf	ABHD4 confirm	others
O=C(CSc1nc2ccccc2o1)N/N=C/c1ccc(O)c(O)c1	-6	16	6	13	34*	37*	66*	29
COc1ccc(Oc2c(-c3cccs3)cnn(-c3ccc(C)cc3)c2=O)cc1	7	8	3	.	-2	.	.	.
O=S(=O)(O)c1cc(Cl)cc(N=Nc2ccc(O)cc2O)c1O	23*	7	10	65*	70*	40*	38*	-14	BSA probe FL=65*;TCR-CD3 conf=54*;Tn6 DDE ctr=2;DDE Tn6 confirm=30*
O=[N+]([O-])c1cc(Cl)cc(/C=N/NC(=S)Nc2ccc(S(=O)(=O)N3CCOCC3)cc2)c1O	-1	13	3	42*	57*	62*	59*	118*	BSA probe FL=-5;TCR-CD3 conf=43*
CO[C@H]1/C=C/O[C@@]2(C)Oc3c(C)c(O)c4c(O)c(c(C=NN5CCN(C)CC5)c(O)c4c3C2=O)NC(=O)/C(C)=C\C=C\[C@H](C)[C@H](O)[C@@H](C)[C@@H](O)[C@@H](C)[C@H](OC(C)=O)[C@@H]1C	4	6	2	4	35*	36*	7	3
Oc1ccc(Cl)cc1/C=C/c1ccc2cccc(O)c2n1	-16	8	4	-2	-10	5	.	.
O=C(NCc1ccccc1)c1ccc2nc(-c3ccco3)c(-c3ccco3)nc2c1	-6	34*	-5	22*	54*	63*	22	38*	BSA probe FL=-10;TCR-CD3 conf=24*
CCCCCCCCCCCCCCCCn1cc[n+](C)c1	-3	-1	-2	-4	44*	66*	81*	51*
C[n+]1c(-c2ccccc2)cc2c(=Cc3ccc([N+](=O)[O-])cc3)c3ccccc3n21	-1	4	0	-5	31*	80*	25	38*
CC(=O)c1sc(N/N=C\c2c(O)ccc3ccccc23)nc1C	0	14	-13	7	31*	39*	44*	28

Compound activity as filed in PubChem.
